Screens: PubChem, several laboratories
GRK2 aptamer HTS – compounds blocking aptamer binding on GRK2 – biochemical, human GRK2, bead flow cytometry, HTS, primary screen; 330,000 tested, 0.59% active; FAM-aptamer displacement from GRK2; Beta-adrenergic receptor kinase 1 (Homo sapiens), P25098; inhibition of aptamer binding, % at 10 µM; AID 488847, 2010;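 active = inhibition of aptamer binding above 40%, roughly 3 SD of noise, on plates passing a quality check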;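 also: median bead fluorescence of bound FAM aptamer so fluorescent compounds give negative values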
Myeloid diff 2 – induction of myeloid progenitor differentiation, primary screen, cell-based, flow cytometry, MLPCN library. ER-HoxA9 myeloid progenitors, lysozyme-GFP differentiation. calls only at 10 µM. 360,000 tested, 1% active;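 active = normalized GFP-positive differentiation at or above the plate's own cutoff, the solvent-only control mean plus 3 SD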;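 also: cells exposed to compound for four days before flow analysis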
Rce1 inhib – yeast Rce1p protease inhibitors, primary screen, biochemical, fluorescence, cell-free homogeneous | calls only | 290,000 tested, 0.27% active | yeast membranes, quenched prenylated peptide cleavage fluorescence | CAAX prenyl protease 2 (Saccharomyces cerevisiae (strain ATCC 204508 / S288c)), Q03530 | AID 2563, 2010;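 active = fall in fluorescence gain of 50% or more versus controls, with final raw signal at or below 3038400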;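 also: plate controls were neutral control wells for no effect and wells lacking membranes for full effect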
SKN-1 block – suppressors of acrylamide-induced Pgst-4::GFP reporter in worms, primary screen, SKN-1 inhibitor project, whole organism, uHTS, GFP/RFP fluorescence ratio, strain VP596 | C. elegans VP596 Pgst-4::GFP/RFP ratio, 24 h | inhibition, % at 21.8 µM | 360,000 tested, 0.49% active | AID 624304, 2012;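 active = interference check ratio from 0.5 to 1.5 plus GFP to RFP signal ratio inhibition reaching or exceeding a fixed threshold, cut at about 30% in these data, passing the limit was not always enough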
Rin1 Abl inh – inhibitors of Rin1-Abl protein binding, primary screen, biochemical, TR-FRET; Tyrosine-protein kinase ABL1 (Homo sapiens) + Ras and Rab interactor 1 (Homo sapiens), …; inhibition, % at 7.35 µM; 360,000 tested, 0.4% active; in the data active = inhibition above about 5%, passing the limit was not always enough
Target sequence (P00519 whole entry, looked up): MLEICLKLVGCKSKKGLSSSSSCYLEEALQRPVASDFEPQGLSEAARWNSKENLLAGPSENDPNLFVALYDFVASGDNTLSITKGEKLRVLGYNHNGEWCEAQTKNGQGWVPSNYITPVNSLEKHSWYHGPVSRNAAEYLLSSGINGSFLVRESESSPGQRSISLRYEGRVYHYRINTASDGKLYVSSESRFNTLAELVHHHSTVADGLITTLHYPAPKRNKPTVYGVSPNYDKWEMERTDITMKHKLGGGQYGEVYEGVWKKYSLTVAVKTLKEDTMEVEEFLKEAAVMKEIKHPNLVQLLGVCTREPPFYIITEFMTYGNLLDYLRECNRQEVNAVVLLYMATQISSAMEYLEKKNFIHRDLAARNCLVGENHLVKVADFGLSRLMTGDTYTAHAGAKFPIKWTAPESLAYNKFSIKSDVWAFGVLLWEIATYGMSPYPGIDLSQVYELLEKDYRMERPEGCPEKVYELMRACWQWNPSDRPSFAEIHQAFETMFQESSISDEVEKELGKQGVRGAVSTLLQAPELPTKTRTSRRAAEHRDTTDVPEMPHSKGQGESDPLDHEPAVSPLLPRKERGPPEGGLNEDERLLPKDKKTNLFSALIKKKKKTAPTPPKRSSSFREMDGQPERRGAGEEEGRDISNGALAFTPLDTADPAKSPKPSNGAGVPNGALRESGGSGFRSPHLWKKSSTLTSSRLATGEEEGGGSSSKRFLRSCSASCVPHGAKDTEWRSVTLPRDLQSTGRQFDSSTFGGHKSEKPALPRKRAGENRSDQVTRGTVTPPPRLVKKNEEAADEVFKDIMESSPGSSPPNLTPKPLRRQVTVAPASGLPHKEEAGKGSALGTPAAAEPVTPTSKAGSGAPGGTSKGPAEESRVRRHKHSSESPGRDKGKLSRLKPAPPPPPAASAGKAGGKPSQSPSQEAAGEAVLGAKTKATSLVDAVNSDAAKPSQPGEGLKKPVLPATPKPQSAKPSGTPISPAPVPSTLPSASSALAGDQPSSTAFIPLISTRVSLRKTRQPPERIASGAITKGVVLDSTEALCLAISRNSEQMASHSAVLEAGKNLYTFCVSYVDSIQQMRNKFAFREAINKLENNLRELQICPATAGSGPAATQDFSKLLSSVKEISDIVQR
Target sequence (Q13671 whole entry, looked up): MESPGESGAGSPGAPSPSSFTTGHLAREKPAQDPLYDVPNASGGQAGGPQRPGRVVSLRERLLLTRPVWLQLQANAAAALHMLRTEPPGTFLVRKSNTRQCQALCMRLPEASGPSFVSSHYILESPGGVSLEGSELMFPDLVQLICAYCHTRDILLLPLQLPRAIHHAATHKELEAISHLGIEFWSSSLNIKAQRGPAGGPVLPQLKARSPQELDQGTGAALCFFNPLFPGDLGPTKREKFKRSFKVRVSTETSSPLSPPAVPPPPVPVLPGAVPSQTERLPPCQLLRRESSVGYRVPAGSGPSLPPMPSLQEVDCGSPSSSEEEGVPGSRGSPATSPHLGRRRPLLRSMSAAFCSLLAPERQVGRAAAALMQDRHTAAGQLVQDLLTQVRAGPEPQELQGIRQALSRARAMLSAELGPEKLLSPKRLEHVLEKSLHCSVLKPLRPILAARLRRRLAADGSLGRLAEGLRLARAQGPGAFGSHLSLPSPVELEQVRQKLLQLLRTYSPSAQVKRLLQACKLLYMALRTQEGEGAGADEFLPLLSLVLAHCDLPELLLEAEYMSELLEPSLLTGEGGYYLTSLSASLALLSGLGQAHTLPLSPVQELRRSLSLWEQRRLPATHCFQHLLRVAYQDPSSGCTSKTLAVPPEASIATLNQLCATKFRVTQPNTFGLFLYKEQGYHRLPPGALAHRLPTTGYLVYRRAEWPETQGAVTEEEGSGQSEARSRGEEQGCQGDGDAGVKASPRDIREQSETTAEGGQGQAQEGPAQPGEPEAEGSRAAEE
T cell HTS – modulators of CD8 T cell-vesicle binding, primary screen, mouse 2C CD8+ T cells, flow cytometry | 2C CD8+ T cell-vesicle binding; stronger effect = lower value | response (vesicle binding), % at 7 µM | 330,000 tested, 0.068% active | AID 2052, 2009;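 active = response, share of CD8 T cells binding vesicles, and their 90th percentile fluorescence all below set limits, cut at about 80% in these data, passing the limit was not always enough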;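 also: values below 100% mean blocked vesicle binding to the CD8+ T cells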
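Assay system: 2C TCR transgenic mouse naive CD8+ T cells, MACS-purified | Read-out: CD8+ gate FL2 mean fluorescence as % of same-row positive control | Signal: High-throughput flow cytometry with anti-B7-1 and anti-CD8 staining | Timing: Binding step 1.5 h, 37 °C, antibody labelling 20 min, ice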
Rin1-Abl confirm – Rin1-Abl binding inhibitor retest, confirmation, biochemical, TR-FRET | purified proteins | shares compounds with Rin1 Abl inh | 1,300 tested, 49% active | inhibition, % at 7.35 µM | AID 602124, 2011
GFP quench – GFP fluorescence inhibitors and quenchers, artefact control for Rin1-Abl interaction inhibitor project, biochemical | 1,300 tested, 8.5% active | inhibitors/quenchers counterscreen | inhibition, % at 6.75 µM | shares compounds with Rin1 Abl inh;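 also: ABL1-eGFP fusion protein alone without its partner RIN1-SBP; 0% = protein with vehicle and 100% = wells lacking protein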
GFP quench DR – GFP fluorescence inhibitors and quenchers, dose response, artefact control for Rin1-Abl interaction inhibitor project, biochemical | 230 tested, under 10 active | GFP fluorescence interference/quenching counterscreen | IC50, µM | shares compounds with Rin1 Abl inh; call rule not given here;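 also: ABL1-eGFP fusion protein alone without its RIN1 binding partner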
* marks the source's active call; other numbers are inactive results. Most compounds without a hit are left out; they make up all but 2.6% or so of the library. Rule as the data show it, unless noted: active = inhibition above about 6.5%; inactive = the rest.

Screening CC(C)=CCC/C(C)=C/CNC(=O)C[C@H]1C[C@H](C(=O)N2CCCCC2)[C@@]2(CCc3ccccc3)c3[nH]c4ccc(Cl)cc4c3CCN2C1=O returned GRK2 aptamer HTS 0.0, Myeloid diff 2 inactive, SKN-1 block 7.6 and Rin1 Abl inh 1.4.
`O=C(c1ccc(Cl)c(Cl)c1)N1CCC(=O)N(C(COCc2ccccc2)Cc2ccccc2)CC1` (centres undefined) gave GRK2 aptamer HTS 3.0, Myeloid diff 2 inactive, Rce1 inhib inactive, SKN-1 block -3.0, Rin1 Abl inh 9.5*, T cell HTS 561.4, Rin1-Abl confirm 14.6* and GFP quench 0.0.
For O=c1[nH]c(CSc2nnnn2-c2ccccc2)nc2ccccc12 the results were GRK2 aptamer HTS 5.0, Myeloid diff 2 inactive, Rce1 inhib inactive, SKN-1 block 7.2, Rin1 Abl inh 9.8*, T cell HTS 324.4, Rin1-Abl confirm 1.4 and GFP quench 0.8.
Screening Cc1ccc(-n2c(SCC(=O)NCc3ccco3)nnc2-c2cccnc2)c(C)c1 returned GRK2 aptamer HTS 0.0, Myeloid diff 2 inactive, Rce1 inhib inactive, SKN-1 block 16.8, Rin1 Abl inh 11.6*, T cell HTS inactive, Rin1-Abl confirm 9.7* and GFP quench -0.6.
`Cc1ccc(C)c(OCCCNC2CCCC2)c1C` gave GRK2 aptamer HTS 0.0, Myeloid diff 2 inactive, Rce1 inhib inactive, SKN-1 block 3.3, Rin1 Abl inh 13.3*, T cell HTS 226.3, Rin1-Abl confirm 0.7 and GFP quench -1.0.
For COc1ccc([C@H]2CC(=O)C=C(c3cccc(CO)c3)C2)cc1 the results were GRK2 aptamer HTS 6.0, Myeloid diff 2 inactive, SKN-1 block 17.1, Rin1 Abl inh -2.2 and T cell HTS 678.2.
`Cc1c(Cl)cccc1N=C(N)N=C(N)N` gave GRK2 aptamer HTS 1.0, Myeloid diff 2 inactive, Rce1 inhib inactive, SKN-1 block 2.6, Rin1 Abl inh 9.1*, T cell HTS inactive, Rin1-Abl confirm -2.8 and GFP quench 0.0.
Screening NCc1csc(Nc2ccc(C(=O)c3ccccc3)cc2)n1 returned Myeloid diff 2 inactive, SKN-1 block 9.5 and Rin1 Abl inh -3.2.
Screening COC(=O)Nc1csc2c1NC(=O)CCCC2 returned GRK2 aptamer HTS 0.0, Myeloid diff 2 inactive, Rce1 inhib inactive, SKN-1 block 2.3, Rin1 Abl inh 42.7*, T cell HTS 156.6, Rin1-Abl confirm 44.3*, GFP quench -0.9 and GFP quench DR >67.5.
`CC(C)(C)OC(=O)N1CCC2(CC1)Oc1ccc(F)cc1C(=O)C21CC(c2ccc(Cl)cc2)=NO1` (centres undefined) gave GRK2 aptamer HTS 0.0, Rce1 inhib inactive and T cell HTS 549.1.
`Cc1ccc(S(=O)(=O)C2(C(=O)NC3CCCCC3)CC2)cc1` gave GRK2 aptamer HTS 3.0, Myeloid diff 2 inactive, Rce1 inhib inactive, SKN-1 block 5.7, Rin1 Abl inh 15.8*, T cell HTS 257.5, Rin1-Abl confirm 0.4 and GFP quench 0.9.
CCCCC#Cc1ccc2c(c1)COc1c3ccccc3nn1-2 was read as GRK2 aptamer HTS 0.0, Myeloid diff 2 inactive, Rce1 inhib inactive, SKN-1 block 1.9, Rin1 Abl inh 0.9 and T cell HTS 239.1.
Screening Nc1nc(SCC(=O)c2ccc(Cl)cc2)c2ncn(C3OC(CO)C(O)C3O)c2n1 (centres undefined) returned Myeloid diff 2 inconclusive, SKN-1 block 10.5 and Rin1 Abl inh 1.7.
COC(=O)c1cc2ccsc2n1CC(=O)N1CCCc2ccccc21 was read as GRK2 aptamer HTS 2.0, Myeloid diff 2 inactive, Rce1 inhib inactive, SKN-1 block -2.6, Rin1 Abl inh 1.8 and T cell HTS 770.2.
`COc1ccc(-c2nc(SCC(=O)N(CC(C)C)c3c(N)n(Cc4ccccc4)c(=O)[nH]c3=O)n[nH]2)cc1` gave GRK2 aptamer HTS 3.0, Myeloid diff 2 inactive, SKN-1 block -1.3, Rin1 Abl inh 4.0 and T cell HTS 316.0.
`O=S(=O)(Nc1nccs1)c1ccc(Br)cc1` gave GRK2 aptamer HTS 3.0, Myeloid diff 2 inactive, Rce1 inhib inactive, SKN-1 block 9.5, Rin1 Abl inh 10.8*, T cell HTS 274.6, Rin1-Abl confirm -2.1 and GFP quench -0.3.
Screening CCOC(=O)C1=C(C)NC(C)=C(C(=O)OCC)C1C(=O)OCC(=O)Nc1ccc(NC(C)=O)cc1 returned Myeloid diff 2 inactive, SKN-1 block -14.7 and Rin1 Abl inh 2.1.
Screening CC(=O)Nc1cccc(C(=O)Nc2ccccc2C(=O)O)c1 returned GRK2 aptamer HTS 3.0, Myeloid diff 2 inactive, Rce1 inhib inactive, SKN-1 block -9.6, Rin1 Abl inh 17.5*, T cell HTS 353.6, Rin1-Abl confirm -2.2 and GFP quench 0.3.
`CCOC(=O)c1ccc(NC(=O)CSc2nncn2-c2cccnc2)cc1` gave GRK2 aptamer HTS 2.0, Myeloid diff 2 inactive, Rce1 inhib inactive, SKN-1 block -10.4, Rin1 Abl inh 7.8*, T cell HTS 165.7, Rin1-Abl confirm 1.9 and GFP quench -0.6.
Screening O=C(NCCc1ccccc1)c1ccc2nc(-c3ccco3)c(-c3ccco3)nc2c1 returned GRK2 aptamer HTS 1.0, Myeloid diff 2 inactive, Rce1 inhib inactive, SKN-1 block -3.0, Rin1 Abl inh 1.6 and T cell HTS 218.6.
Screening CCCCOc1ccc(Cl)cc1CSc1n[nH]c(C)n1 returned GRK2 aptamer HTS 0.0, Myeloid diff 2 inactive, SKN-1 block -2.5, Rin1 Abl inh -2.1 and T cell HTS 487.6.
